The subject of test [1] is Rattus norvegicus. As to the kind of experiment: Antiinflammatory activity in rat assessed as inhibition of carrageenan-induced paw edema at 15 mg/kg, po relative to control. In kind it is functional. The procedure, abridged:
(§1)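 Carrageenan paw edema in rats, compounds given orally. Edema is expressed as percent inhibition.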
In general terms: In the carrageenan paw model, swelling and tenderness develop within hours.

Test [2] concerns Rattus norvegicus. As to the kind of experiment: Antiinflammatory activity in Wistar rat assessed as inhibition of cotton pellet-induced granuloma formation at 50 mg/kg, po after 5 days relative to control. In kind it is functional. The settings on record: for inhibition in vivo at 50 mg/kg: 120 h. The procedure, abridged:
(§2)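 Preweighed sterile cotton wool pellets were implanted subcutaneously in rats, one on each side of a ventral midline incision. Compounds were suspended in 0.7% methylcellulose and given orally once daily on days 0–5, starting 2–3 h before implantation; controls received vehicle (10 mL/kg). On day 6 the pellets were removed and dried at 80 °C to constant weight. Mean granuloma per rat was compared with controls by Student's t test.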

Test [3] concerns Rattus norvegicus. Put plainly: Antiinflammatory activity in rat assessed as inhibition of carrageenan-induced paw edema at 100 mg/kg, po relative to control. Type of test: functional. Put shortly:
as §1

Test [4] deals with Rattus norvegicus. Put plainly: Antiinflammatory activity in Wistar rat assessed as inhibition of cotton pellet-induced granuloma formation at 3 mg/kg, po after 5 days relative to control. On the set-up: dose 3 mg/kg. In kind it is functional, organism-based. Put shortly:
as §2

Test [5] deals with Rattus norvegicus. Put plainly: Antiinflammatory activity in Wistar rat assessed as inhibition of cotton pellet-induced granuloma formation at 10 mg/kg, po after 5 days relative to control. Type of test: functional. The settings on record: 120 h. The procedure, abridged:
as §2

For test [6], the species on record is Rattus norvegicus. Put plainly: animal or person. The settings on record: po, read-out: INH.
For test [7], the species on record is Rattus norvegicus. As to the kind of experiment: animal or person. Particulars: Wistar, po, 120 h, read-out: INH.
Test [8] has as its system Rattus norvegicus. Put plainly: Antiinflammatory activity in rat assessed as inhibition of carrageenan-induced paw edema at 300 mg/kg, po relative to control. In kind it is functional. The procedure, abridged:
as §1

Test [9] concerns Rattus norvegicus. As to the kind of experiment: Antiinflammatory activity in Wistar rat assessed as inhibition of cotton pellet-induced granuloma formation at 100 mg/kg, po after 5 days relative to control. Type of test: functional. Particulars: 120 h. Put shortly: as §2

The source made the active and inactive calls. The calls are words filed in the database; no cut-off is given here.

This passage reports inhibition in vivo and inhibition results from ChEMBL document CHEMBL3272122, “4-(6-Methoxy-2-naphthyl)butan-2-one and related analogues, a novel structural class of antiinflammatory compounds” (1978).

As for `COc1ccc2cc(CCC(C)=O)ccc2c1` [NABUMETONE], the inhibition in vivo at 15 mg/kg in the test on Rattus norvegicus [1] came out at 37%. In addition, the inhibition in vivo at 50 mg/kg with Rattus norvegicus [2] came to 39%.

As for `COc1ccc2cc(/C=C/C(C)=O)ccc2c1`, in the test with Rattus norvegicus [2], the inhibition in vivo at 50 mg/kg came out at 18%. Further, the inhibition in vivo at 100 mg/kg with Rattus norvegicus [3] is 50%.

Take `CC(=O)CCc1ccc2cc(O)ccc2c1`: the inhibition in vivo at 50 mg/kg in the test on Rattus norvegicus [2] was found to be 5%.

In the case of `COc1ccc2cc(CCC(C)(C)O)ccc2c1`, the inhibition in vivo at 50 mg/kg with Rattus norvegicus [2] was 3%.

For the molecule `CCC(=O)CCc1ccc2cc(OC)ccc2c1`, in the test on Rattus norvegicus [2], the inhibition in vivo at 50 mg/kg is 7%.

Turning to `COc1ccc2cc(CC(=O)O)ccc2c1`, the inhibition result in the test on Rattus norvegicus [2] was “Active”.

Turning to `COc1ccc(CCC(C)=O)c2ccccc12`, the inhibition in vivo at 50 mg/kg in the test on Rattus norvegicus [2] is 0%.

Consider `COc1ccc2cc(CC(C)C(C)=O)ccc2c1` (stereo not drawn), for which the inhibition in vivo at 50 mg/kg in the test with Rattus norvegicus [2] stood at 7%.

In the case of `CC(=O)CCc1ccc2ccccc2c1`, in the test with Rattus norvegicus [2], the inhibition in vivo at 50 mg/kg amounted to 20%.

`COc1ccc2cc(C(C)CC(C)=O)ccc2c1` (stereo not drawn): in the test on Rattus norvegicus [2], the inhibition in vivo at 50 mg/kg stood at 24%. Further, the inhibition in vivo at 100 mg/kg in the test with Rattus norvegicus [3] was 36%.

As for `C[C@]12CCC(=O)C=C1CC[C@@H]1[C@@H]2[C@@H](O)C[C@@]2(C)[C@H]1CC[C@]2(O)C(=O)CO` [HYDROCORTISONE], the inhibition result with Rattus norvegicus [4] was “inactive”. Moreover, the inhibition in vivo at 10 mg/kg with Rattus norvegicus [5] is 30%.

As for `CC(=O)CCc1ccc2cc(Cl)ccc2c1`, in the test with Rattus norvegicus [2], the inhibition in vivo at 50 mg/kg turned out to be 53%.

As for `COc1ccc2ccccc2c1CCC(C)=O`, in the test on Rattus norvegicus [2], the inhibition in vivo at 50 mg/kg was found to be 10%.

For the molecule `CNC(=O)Oc1ccc2cc(CCC(C)=O)ccc2c1`, in the test with Rattus norvegicus [4], the inhibition entry was “inactive”. For the same molecule, in the test on Rattus norvegicus [2], the inhibition in vivo at 50 mg/kg came to 21%.

Regarding `COc1ccc2cc(CCC(C)O)ccc2c1` (stereo not drawn), the inhibition in vivo at 50 mg/kg with Rattus norvegicus [2] was 32%.

`CCOc1ccc2cc(CCC(C)=O)ccc2c1`: the inhibition in vivo at 50 mg/kg with Rattus norvegicus [2] worked out at 12%.

For the molecule `CC(=O)CCc1ccc2cc(OC(C)=O)ccc2c1`, in the test with Rattus norvegicus [2], the inhibition in vivo at 50 mg/kg amounted to 2%.

Turning to `COc1ccc2cc([C@H](C)C(=O)O)ccc2c1` [NAPROXEN], the inhibition in vivo at 6 mg/kg in the test listed under Rattus norvegicus [6] came to 30%. Further, the inhibition result with Rattus norvegicus [4] was “inactive”. The inhibition in vivo at 30 mg/kg in the test listed under Rattus norvegicus [7] came to 46%.

For `COc1ccc2cc(CCC(C)OC(C)=O)ccc2c1` (stereo not drawn), in the test on Rattus norvegicus [2], the inhibition in vivo at 50 mg/kg turned out to be 38%.

As to `COc1ccc2cc(CCC(C)OC(=O)CC(C)(C)CC(=O)O)ccc2c1` (stereo not drawn), in the test on Rattus norvegicus [2], the inhibition in vivo at 50 mg/kg was found to be 26%.

Regarding `CC(=O)CC(C)c1ccc2cc(C)ccc2c1` (stereo not drawn), the inhibition in vivo at 50 mg/kg with Rattus norvegicus [2] was 11%.

As to `CCC(CC(C)=O)c1ccc2cc(OC)ccc2c1` (stereo not drawn), the inhibition in vivo at 50 mg/kg in the test on Rattus norvegicus [2] was 20%.

Turning to `COc1ccc2cc(CCC3(C)OCCO3)ccc2c1`, the inhibition in vivo at 50 mg/kg in the test on Rattus norvegicus [2] was 22%.

Consider `CC(=O)Oc1ccccc1C(=O)O` [ASPIRIN], for which the inhibition entry with Rattus norvegicus [4] was “inactive”. Besides, the inhibition in vivo at 300 mg/kg in the test with Rattus norvegicus [8] is 31%. The inhibition in vivo at 100 mg/kg in the test on Rattus norvegicus [9] came out at 5%.

For the molecule `CC(=O)/C=C/c1ccc2cc(C)ccc2c1`, in the test on Rattus norvegicus [2], the inhibition in vivo at 50 mg/kg was found to be 29%.

In the case of `COc1ccc2cc(CCC(C)OC(=O)c3cc(OC)c(OC)c(OC)c3)ccc2c1` (stereo not drawn), the inhibition in vivo at 50 mg/kg in the test with Rattus norvegicus [2] was found to be 41%.

For `CC(=O)CCc1ccc2cc(C)ccc2c1`, the inhibition in vivo at 50 mg/kg with Rattus norvegicus [2] is 34%.

As for `COc1ccc2cc(CC/C(C)=N\O)ccc2c1`, in the test with Rattus norvegicus [2], the inhibition in vivo at 50 mg/kg worked out at 15%.

Consider `Cc1ccc2cc(CCC(C)O)ccc2c1` (stereo not drawn), for which, in the test on Rattus norvegicus [2], the inhibition in vivo at 50 mg/kg worked out at 35%.
